Laboratory results as given in ChEMBL document CHEMBL3120154, “2-[N-Alkyl(R-phenyl)-aminomethyl]-3-phenyl-7-trifluoromethylquinoxalines as anticancer agents inhibitors of folate enzymes” (Eur J Med Chem, 2014).

Legend:
Type in all cases: functional
M14 = experiment: Cytotoxicity against human M14 cells at 10^-5 M after 48 hrs by SRB assay; conditions: M14, 48 h, read-out: GI
In short: (§1)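 Run in the NCI 60-cell-line screen after a three-line prescreen. Cells got a 48 h drug exposure; viability/growth was estimated with the sulforhodamine B protein assay. Growth inhibition (I%) was recorded at 100, 10, 1, 0.1 and 0.01 micromolar. Percent growth is relative to untreated control cells, and negative values indicate cell kill.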

[1] = Cytotoxicity against human UACC257 cells at 10^-6 M after 48 hrs by SRB assay; conditions: UACC-257, 48 h, read-out: GI
786-0 = experiment: Cytotoxicity against human 786-0 cells at 10^-6 M after 48 hrs by SRB assay; conditions: 786-0, 48 h, read-out: GI
In short: (§2)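 Run by NCI on its 60-line human tumor cell panel, after a three-cell-line prescreen. Cells were exposed to drug for 48 h over a 5-log range: 100, 10, 1, 0.1 and 0.01 micromolar. Growth was estimated by sulforhodamine B (SRB) protein staining. Percent growth inhibition (I%) was recorded at each concentration relative to untreated control cells.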

ACHN [2] = experiment: Cytotoxicity against human ACHN cells at 10^-5 M after 48 hrs by SRB assay; conditions: read-out: GI; in short: as §2
HCT-15 [3] = experiment: Cytotoxicity against human HCT15 cells at 10^-5 M after 48 hrs by SRB assay; conditions: HCT-15, 48 h, read-out: GI; in short: as §2
BT-549 = experiment: Cytotoxicity against human BT549 cells at 10^-5 M after 48 hrs by SRB assay; conditions: BT-549, 48 h, read-out: GI; in short: as §2
MDA-MB-435 = experiment: Cytotoxicity against human MDA-MB-435 cells at 10^-6 M after 48 hrs by SRB assay; conditions: MDA-MB-435, 48 h, read-out: GI; in short: as §1
KM12 [4] = experiment: Cytotoxicity against human KM12 cells at 10^-6 M after 48 hrs by SRB assay; conditions: KM12, 48 h, read-out: GI; in short: as §1
KM12 [5] = experiment: Cytotoxicity against human KM12 cells at 10^-5 M after 48 hrs by SRB assay; conditions: KM12, 48 h, read-out: GI; in short: as §1
HL-60(TB) = experiment: Cytotoxicity against human HL-60(TB) cells at 10^-5 M after 48 hrs by SRB assay; conditions: HL-60, 48 h, read-out: GI
In short: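 NCI 60-human-tumour-cell-line screen run over a 5-log dose range (100, 10, 1, 0.1 and 0.01 µM). Cells were exposed to drug for 48 h. Growth was estimated by sulforhodamine B protein staining. Values are percent growth inhibition at each concentration, relative to untreated control cells.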

HT-29 [6] = experiment: Cytotoxicity against human HT-29 cells at 10^-6 M after 48 hrs by SRB assay; conditions: HT-29, 48 h, read-out: GI; in short: as §2
SNB-19 [7] = experiment: Cytotoxicity against human SNB19 cells at 10^-6 M after 48 hrs by SRB assay; conditions: SNB-19, 48 h, read-out: GI
NCI/ADR-RES = experiment: Cytotoxicity against human NCI/ADR-RES cells at 10^-5 M after 48 hrs by SRB assay; conditions: read-out: GI; in short: as §1
HT-29 [8] = experiment: Cytotoxicity against human HT-29 cells at 10^-5 M after 48 hrs by SRB assay; conditions: HT-29, 48 h, read-out: GI; in short: as §2
RPMI-8226 = experiment: Cytotoxicity against human RPMI8226 cells at 10^-5 M after 48 hrs by SRB assay; conditions: RPMI-8226, 48 h, read-out: GI
In short: (§3)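 Second-stage screen in the 60-cell-line human tumor panel at NCI, over a 5-log range (100, 10, 1, 0.1, 0.01 micromolar). Cells were exposed to drug for 48 h and growth was estimated with a sulforhodamine B protein stain. The value is percent growth inhibition at each concentration.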

U-251 = experiment: Cytotoxicity against human U251 cells at 10^-5 M after 48 hrs by SRB assay; conditions: U-251, 48 h, read-out: GI
NCI-H226 = experiment: Cytotoxicity against human NCI-H226 cells at 10^-6 M after 48 hrs by SRB assay; conditions: NCI-H226, 48 h, read-out: GI; in short: as §1
SK-MEL-5 [9] = experiment: Cytotoxicity against human SK-MEL-5 cells at 10^-5 M after 48 hrs by SRB assay; conditions: SK-MEL-5, 48 h, read-out: GI; in short: as §3
HOP-62 = experiment: Cytotoxicity against human HOP62 cells at 10^-5 M after 48 hrs by SRB assay; conditions: HOP-62, 48 h, read-out: GI; in short: as §2
SK-OV-3 = experiment: Cytotoxicity against human SKOV3 cells at 10^-6 M after 48 hrs by SRB assay; conditions: SK-OV-3, 48 h, read-out: GI; in short: as §3
NCI-H522 [10] = experiment: Cytotoxicity against human NCI-H522 cells at 10^-5 M after 48 hrs by SRB assay; conditions: NCI-H522, 48 h, read-out: GI; in short: as §1
NCI-H522 [11] = experiment: Cytotoxicity against human NCI-H522 cells at 10^-6 M after 48 hrs by SRB assay; conditions: NCI-H522, 48 h, read-out: GI; in short: as §1
OVCAR-8 [12] = experiment: Cytotoxicity against human OVCAR8 cells at 10^-6 M after 48 hrs by SRB assay; conditions: OVCAR-8, 48 h, read-out: GI; in short: as §3
NCI-H460 = experiment: Cytotoxicity against human NCI-H460 cells at 10^-6 M after 48 hrs by SRB assay; conditions: NCI-H460, 48 h, read-out: GI; in short: as §1
SK-MEL-5 [13] = experiment: Cytotoxicity against human SK-MEL-5 cells at 10^-6 M after 48 hrs by SRB assay; conditions: SK-MEL-5, 48 h, read-out: GI; in short: as §3
IGROV-1 = experiment: Cytotoxicity against human IGROV1 cells at 10^-5 M after 48 hrs by SRB assay; conditions: IGROV-1, 48 h, read-out: GI; in short: as §1
[14] = Cytotoxicity against human EKVX cells at 10^-6 M after 48 hrs by SRB assay; conditions: read-out: GI; in short: as §2
MOLT-4 = experiment: Cytotoxicity against human MOLT4 cells at 10^-5 M after 48 hrs by SRB assay; conditions: MOLT-4, 48 h, read-out: GI; in short: as §1
HCT-15 [15] = experiment: Cytotoxicity against human HCT15 cells at 10^-6 M after 48 hrs by SRB assay; conditions: HCT-15, 48 h, read-out: GI; in short: as §2
[16] = Cytotoxicity against human OVCAR5 cells at 10^-5 M after 48 hrs by SRB assay; conditions: OVCAR-5, 48 h, read-out: GI; in short: as §3
SN12C = experiment: Cytotoxicity against human SN12C cells at 10^-6 M after 48 hrs by SRB assay; conditions: read-out: GI
[17] = Cytotoxicity against human UACC257 cells at 10^-5 M after 48 hrs by SRB assay; conditions: UACC-257, 48 h, read-out: GI
CCRF-CEM = experiment: Cytotoxicity against human CCRF-CEM cells at 10^-5 M after 48 hrs by SRB assay; conditions: read-out: GI; in short: as §2
ACHN [18] = experiment: Cytotoxicity against human ACHN cells at 10^-6 M after 48 hrs by SRB assay; conditions: read-out: GI; in short: as §2
SNB-19 [19] = experiment: Cytotoxicity against human SNB19 cells at 10^-5 M after 48 hrs by SRB assay; conditions: SNB-19, 48 h, read-out: GI
OVCAR-3 = experiment: Cytotoxicity against human OVCAR3 cells at 10^-6 M after 48 hrs by SRB assay; conditions: OVCAR-3, 48 h, read-out: GI; in short: as §1
OVCAR-8 [20] = experiment: Cytotoxicity against human OVCAR8 cells at 10^-5 M after 48 hrs by SRB assay; conditions: OVCAR-8, 48 h, read-out: GI; in short: as §3

Structure (SMILES)	inhibition of growth at 10 µM (M14) [%]	inhibition of growth at 1 µM [1] [%]	inhibition of growth at 1 µM (786-0) [%]	inhibition of growth at 10 µM (ACHN [2]) [%]	inhibition of growth at 10 µM (HCT-15 [3]) [%]	inhibition of growth at 10 µM (BT-549) [%]	inhibition of growth at 1 µM (MDA-MB-435) [%]	inhibition of growth at 1 µM (KM12 [4]) [%]	inhibition of growth at 10 µM (KM12 [5]) [%]	inhibition of growth at 10 µM (HL-60(TB)) [%]	inhibition of growth at 1 µM (HT-29 [6]) [%]	inhibition of growth at 1 µM (SNB-19 [7]) [%]	inhibition of growth at 10 µM (NCI/ADR-RES) [%]	inhibition of growth at 10 µM (HT-29 [8]) [%]	inhibition of growth at 10 µM (RPMI-8226) [%]	inhibition of growth at 10 µM (U-251) [%]	inhibition of growth at 1 µM (NCI-H226) [%]	inhibition of growth at 10 µM (SK-MEL-5 [9]) [%]	inhibition of growth at 10 µM (HOP-62) [%]	inhibition of growth at 1 µM (SK-OV-3) [%]	further results
CCN(Cc1nc2cc(C(F)(F)F)ccc2nc1-c1ccccc1)c1ccc(OC)c(OC)c1	17	104	< 40	25	17	33	< 40	< 40	< 40	83	< 40	< 40	21	40	97	62	17	17	18	< 40	inhibition of growth at 10 µM (NCI-H522 [10]): 28%; inhibition of growth at 1 µM (NCI-H522 [11]): < 40%; inhibition of growth at 1 µM (OVCAR-8 [12]): 45%; inhibition of growth at 1 µM (NCI-H460): < 40%; inhibition of growth at 1 µM (SK-MEL-5 [13]): < 40%; inhibition of growth at 10 µM (IGROV-1): 13%; inhibition of growth at 1 µM [14]: < 40%; inhibition of growth at 10 µM (MOLT-4): 44%; inhibition of growth at 1 µM (HCT-15 [15]): < 40%; inhibition of growth at 10 µM [16]: < 40%; inhibition of growth at 1 µM (SN12C): < 40%; inhibition of growth at 10 µM [17]: 146%; inhibition of growth at 10 µM (CCRF-CEM): 70%; inhibition of growth at 1 µM (ACHN [18]): < 40%; inhibition of growth at 10 µM (SNB-19 [19]): < 40%; inhibition of growth at 1 µM (OVCAR-3): 25%; inhibition of growth at 10 µM (OVCAR-8 [20]): 72%
C#CCN(Cc1nc2cc(C(F)(F)F)ccc2nc1-c1ccccc1)c1ccc(C)cc1	95	< 40	< 40	95	110	< 40	104	< 40	137	85	< 40	54	113	99	< 40	85	< 40	99	71	< 40	inhibition of growth at 10 µM (NCI-H522 [10]): 76%; inhibition of growth at 1 µM (NCI-H522 [11]): 49%; inhibition of growth at 1 µM (OVCAR-8 [12]): < 40%; inhibition of growth at 1 µM (NCI-H460): 62%; inhibition of growth at 1 µM (SK-MEL-5 [13]): < 40%; inhibition of growth at 10 µM (IGROV-1): 63%; inhibition of growth at 1 µM [14]: < 40%; inhibition of growth at 10 µM (MOLT-4): 88%; inhibition of growth at 1 µM (HCT-15 [15]): 63%; inhibition of growth at 10 µM [16]: 71%; inhibition of growth at 1 µM (SN12C): < 40%; inhibition of growth at 10 µM [17]: < 40%; inhibition of growth at 10 µM (CCRF-CEM): < 40%; inhibition of growth at 1 µM (ACHN [18]): < 40%; inhibition of growth at 10 µM (SNB-19 [19]): 92%; inhibition of growth at 1 µM (OVCAR-3): 62%; inhibition of growth at 10 µM (OVCAR-8 [20]): 62%
